Screening data: PubChem, several laboratories
Rows were chosen to be rich in hits. Some 1.5% of all compounds tested hit in one or more screens of this group.
CendR NRP1 mod – modulators of CendR peptide binding to NRP-1, primary screen, biochemical, fluorescence polarization, uHTS | Neuropilin-1 (Homo sapiens), O14786 | FAM-RPARPAR peptide binding to NRP-1 | inhibition, % at 25 µM | 360,000 tested, 0.85% active | AID 602438, 2012;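 active means inhibition or corrected inhibition above about 18%, plus a signal ratio from 0.5 to 1.5, limit read from the data, passing the limit was not always enough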
MEX-5 binding – MEX-5 zinc finger RNA-binding disruptors – biochemical, C. elegans, fluorescence polarization, MLPCN library, primary screen | MEX-5/FITC-TCR2 RNA binding; stronger effect = lower value | activity score (negative = inhibition of binding), % at 10 µM | Zinc finger protein mex-5 (Caenorhabditis elegans), Q9XUB2 | 300,000 tested, 0.38% active;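 active means inhibition past about -25% in most replicates, and total fluorescence under double the plate's negative control median, limit read from the data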;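 further: 0% = DMSO and -100% = 5 µM competing unlabeled TCR2 RNA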
Target sequence (Q9XUB2 whole entry, looked up): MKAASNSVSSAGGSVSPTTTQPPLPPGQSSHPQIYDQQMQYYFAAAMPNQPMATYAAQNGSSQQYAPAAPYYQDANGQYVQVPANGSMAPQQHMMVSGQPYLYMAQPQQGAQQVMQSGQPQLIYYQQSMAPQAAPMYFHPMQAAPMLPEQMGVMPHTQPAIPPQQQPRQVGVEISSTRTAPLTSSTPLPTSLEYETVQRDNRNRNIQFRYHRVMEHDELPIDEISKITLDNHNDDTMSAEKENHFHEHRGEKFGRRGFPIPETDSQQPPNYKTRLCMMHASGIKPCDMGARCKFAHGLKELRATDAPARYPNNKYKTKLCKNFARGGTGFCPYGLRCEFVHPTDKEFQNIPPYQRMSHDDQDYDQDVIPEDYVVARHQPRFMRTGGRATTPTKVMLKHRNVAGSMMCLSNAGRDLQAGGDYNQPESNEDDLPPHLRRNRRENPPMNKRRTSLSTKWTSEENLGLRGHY
DNA FID counter – compounds displacing fluorescent DNA intercalator, primary screen, artefact control for HCV NS3 helicase inhibitor project, biochemical, FID fluorescence. DNA fluorescent intercalator displacement. inhibition, % at 7.9 µM. 290,000 tested, 0.17% active; in the data active means inhibition above about 37%;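 further: 0% = vehicle and 100% = reference compound; higher means more ethidium bromide displaced from hairpin DNA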
HCV core dimer – inhibitors of HCV core protein dimerization, primary screen, biochemical, TR-FRET, high-throughput; inhibition, % at 5 µM; TR-FRET GST/Flag-core106 dimerization, 1536-well; 300,000 tested, 0.33% active; AID 1899, 2009;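 active means inhibition above the mean of all tested compounds plus 3 SD, set per screening campaign, cut at about 45% in these data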
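System – GST-tagged and Flag-tagged HCV core protein residues 1-106 · Repeats – one well for each compound · Technique – TR-FRET 671 and 617 nm emission · Doses – one concentration, 5 µM, in 0.5% DMSO · Times – 4 h, 22.5 °C incubation · Also added – Eu donor and XL665 acceptor anti-tag antibodies · Measure – percent inhibition of core106 dimerization signal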
Numbers without * were called inactive.

Screening CCN(CC)S(=O)(=O)c1ccc(OC)c(NC(=O)c2cccs2)c1 returned CendR NRP1 mod 25*, MEX-5 binding 0, DNA FID counter -10 and HCV core dimer 1.
N#Cc1cnc(=S)n(-c2cc(C(F)(F)F)cc(C(F)(F)F)c2)c1N was read as CendR NRP1 mod -38.
`O=C(Nc1cc(C(F)(F)F)cc(C(F)(F)F)c1)O[C@@H]1c2ccccc2[C@@H]2Cc3csc[n+]3[C@H]12` gave CendR NRP1 mod -19.
`Cc1ccc(N(C(=O)CCC(=O)Nc2cc(C)on2)C(C(=O)NC2CCCC2)c2cccs2)cc1` (stereo unspecified) gave CendR NRP1 mod 3, MEX-5 binding 0, DNA FID counter -41 and HCV core dimer 17.
For O=C(COC(=O)c1ccc(N2CCCC2=O)cc1)Nc1ccccc1 the results were CendR NRP1 mod -5.
N=C1/C(=C/c2cccn2-c2ccc([N+](=O)[O-])cc2)C(=O)N=C2SC=CN12 was read as CendR NRP1 mod -13, MEX-5 binding 2, DNA FID counter -2 and HCV core dimer 36.
CNC(=S)NNC(=O)c1ccccc1Cl was read as CendR NRP1 mod 25*, MEX-5 binding -5, DNA FID counter -3 and HCV core dimer 0.
Screening O=C(Nc1c2ccccc2nc2ccccc12)C(Cl)(Cl)Cl returned CendR NRP1 mod 8, MEX-5 binding -1, DNA FID counter 38* and HCV core dimer -5.
`CC(C)(C)CNC(=O)C1(C)CCN1C(=O)Cc1ccc(C(C)(C)C)cc1` (stereo unspecified) gave CendR NRP1 mod 33*.
Screening CCc1ccc(NC(=O)/C(C#N)=C/c2cc3ccc(C)cc3nc2N2CCOCC2)cc1 returned CendR NRP1 mod -86, MEX-5 binding -41*, DNA FID counter 3 and HCV core dimer 3.
For C=CCNC(=O)c1onc(CSc2ccc(F)c(F)c2)c1C(=O)NCC=C the results were CendR NRP1 mod 25*, MEX-5 binding -1 and HCV core dimer 4.
`Nc1ccc2c(c1)C/C(=C/c1ccco1)C2=O` gave CendR NRP1 mod -72, MEX-5 binding -45*, DNA FID counter -14 and HCV core dimer 94*.
COC(=O)[C@H]1C[C@@]2(O)CN(S(=O)(=O)c3ccc(C)cc3)C[C@@]2(OC(=O)NC2CC2)C[C@H]1C(=O)OC was read as CendR NRP1 mod 8.
`CCCCC(C(=O)O)C(C)CC(=O)Nc1ccn(-c2ccccc2)n1` (stereo unspecified) gave CendR NRP1 mod 45*, MEX-5 binding 1, DNA FID counter -36 and HCV core dimer 2.
Screening CC1(C(=O)NS(=O)(=O)c2ccccc2Cl)CCN1C(=O)CC1CCCCC1 (stereo unspecified) returned CendR NRP1 mod -1.
Cc1cccc2sc(NNC(=O)c3cc(=O)c4ccccc4o3)nc12 was read as CendR NRP1 mod -48, MEX-5 binding -79*, DNA FID counter -11 and HCV core dimer 7.
`CCCc1cc(CN(C)C(=O)c2ccc(OC3CCN(C(C)=O)CC3)c(OC)c2)[nH]n1` gave CendR NRP1 mod -9.
`Cc1ccc2oc(C(=O)NCC3CCOCC3)c(C)c2c1` gave CendR NRP1 mod 26*, MEX-5 binding -3, DNA FID counter -25 and HCV core dimer -4.
COc1ccc(C(=O)Nc2n[nH]c(-c3ccncc3)n2)cc1 was read as CendR NRP1 mod 26*, MEX-5 binding -1, DNA FID counter 0 and HCV core dimer 0.
Screening Cc1c2ccccc2nc2c(F)c(NC(C)C)c(F)c(F)c12 returned CendR NRP1 mod 121, MEX-5 binding -33*, DNA FID counter -15 and HCV core dimer 8.
For N=c1c(S(=O)(=O)c2ccc(Cl)cc2)cc2c(=O)n3ccccc3nc2n1CCc1ccccc1 the results were CendR NRP1 mod 75, MEX-5 binding -63*, DNA FID counter -5 and HCV core dimer 5.
Screening Cc1nn(-c2ccccc2)c(N2CCCC2)c1/C=C1\N=C(c2ccccc2)OC1=O returned CendR NRP1 mod 76*, MEX-5 binding 2, DNA FID counter -2 and HCV core dimer 2.
`Nc1nc2c(ncn2[C@@H]2O[C@H](CNCc3ccccc3)[C@@H](O)[C@H]2O)c(=O)[nH]1` gave CendR NRP1 mod 6.
For O=C1C(O)=C(O)C(=O)c2ccccc21 the results were CendR NRP1 mod 2 and HCV core dimer -30.
`CCOC(=O)c1c(-c2ccco2)csc1NC(=O)CSc1nnc(N)s1` gave CendR NRP1 mod -24, MEX-5 binding -4, DNA FID counter -9 and HCV core dimer 48*.
CCOc1cccc(=O)c2c(C)n(-c3ccc(C(=O)O)cc3)c(C)c12 was read as CendR NRP1 mod -74, MEX-5 binding -36*, DNA FID counter -5 and HCV core dimer -4.
O=C1NC2(c3ccccc3)NC(=O)NC2(c2ccccc2)N1 (stereo unspecified) was read as CendR NRP1 mod 7.
`Cc1[nH]c(=O)c(C#N)c2c1COC(C)(C)C2` gave CendR NRP1 mod 13, MEX-5 binding 3, DNA FID counter -1 and HCV core dimer -1.
For O=C(c1ccco1)N1CCN(/C(=N/S(=O)(=O)c2cccs2)c2ccccc2Cl)CC1 the results were CendR NRP1 mod 27*, MEX-5 binding 0, DNA FID counter -32 and HCV core dimer -1.
`O=C(O)c1ccc(-c2ccc(/C=C3\NC(=O)N(Cc4ccc(Cl)cc4)C3=O)o2)cc1Cl` gave CendR NRP1 mod -55, MEX-5 binding -32* and DNA FID counter -21.
`COc1ccccc1CNc1nc(Nc2cccc(-c3cnco3)c2)c2sccc2n1` gave CendR NRP1 mod -17.
C=C(NC(=O)C(=C)NC(=O)c1csc(C2=NC3c4csc(n4)C4NC(=O)c5csc(n5)C(C(C)(O)C(C)O)NC(=O)C5CSC(=N5)/C(=C/C)NC(=O)C(C(C)O)NC(=O)c5csc(n5)C3(CC2)NC(=O)C(C)NC(=O)C(=C)NC(=O)C(=C)NC(=O)C(C(C)C)NC2C=Cc3c(C(C)O)cc(nc3C2O)C(=O)OC4C)n1)C(N)=O (stereo unspecified) was read as CendR NRP1 mod -46.
Cc1nc(Cc2nnc(SC(C)C(=O)N3c4ccccc4NC(=O)C3(C)C)o2)cs1 (stereo unspecified) was read as CendR NRP1 mod 3.
Screening CC1CCCN(C(=O)c2cccc(S(=O)(=O)NCc3ccccc3)c2)C1 (stereo unspecified) returned CendR NRP1 mod -3.
For CCOC(=O)CN(C(=O)c1snc(C(N)=O)c1N)C(C(=O)NCCC(C)C)c1ccc(C)cc1 (stereo unspecified) the results were CendR NRP1 mod 2.
`Cc1[nH][nH]c(=O)c1C(c1ccc(-c2cccc(C(=O)O)c2)o1)c1c(C)[nH][nH]c1=O` gave CendR NRP1 mod -1, MEX-5 binding -52*, DNA FID counter -3 and HCV core dimer 0.
Screening O=C(c1ccco1)N1CCN(C(=O)c2cc(-c3ccccc3)nc3ccccc23)CC1 returned CendR NRP1 mod -7, MEX-5 binding 2, DNA FID counter -28 and HCV core dimer 9.
